Assay results as given in the EternaBench riboswitch data.

Tested on: MS2 coat protein
Assay: apparent Kd, MS2 coat protein; higher = weaker binding; RNA-MaP array; FMN 200 µM where present
In short: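 Stalled E. coli RNA polymerase transcribed each design on Illumina sequencing-chip clusters. The clusters were titrated with SNAP-549-labelled MS2 coat protein, starting at 0.7 or 1.5 nM and doubling up to 3 µM, first without ligand and then with constant ligand, in 100 mM Tris-HCl pH 7.5, 80 mM KCl, 4 mM MgCl2, BSA, DTT, yeast tRNA and Tween-20. Green signal was normalised to red-channel RNA signal and to the control-cluster median Fmax. The apparent Kd is the median of filtered binding-curve fits made for each cluster.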

[1] = designed as: OFF switch for flavin mononucleotide, no ligand
[2] = ligand present: flavin mononucleotide, designed as: OFF switch for flavin mononucleotide
[3] = designed as: ON switch for flavin mononucleotide, no ligand
[4] = ligand present: flavin mononucleotide, designed as: ON switch for flavin mononucleotide

Sequence	apparent Kd [1] [nM]	apparent Kd [2] [nM]	apparent Kd [3] [nM]	apparent Kd [4] [nM]
AAACAGGAAGGAUAUACAUUAUCGGAUCUUCUGGCAAUGCCACAUGAGGAUCACCCAUGUAGAAGGUCCAAAUU	13.6	22.9	–	–
GGAUGACAAAGUCAUCCAUAACGAACAUGAGGAUCACCCAUGUAGGAUAUGCUACUCAAAGAGUAGCAGAAGGACAUGUGUCUU	33.9	158	–	–
CCAAACGGAGGAUAUACAAAUUAAGGAAAAAAACGCGAAAAACAUGAGGAUCACCCAUGUAGAAGGCCGAAAAA	19.3	17.9	–	–
AGCCAAAUAGGAUAUGCCCGGGAUAACAUGAGGAUCACCCAUGUGACCGAUUCAUGUCCUGCAGAAGGAUUUGGGA	13.2	24.4	–	–
ACCCGACAUGAGGAUCACCCAUGUAAACAAUCAUGAGGAUAUCCGGAGCAAGUGCUCCAGGGAGAAGGCAUAAAAG	–	–	76.3	42.2
UUCCGGCGUGUAGGAUAUGGAUCCGAUUAGGAUCCAGAAGGACAUGAGGAUCACCCAUGUACAUGUAAACAGUCAUCACCGGAA	6.09	7.65	–	–
CAGUACUGAGGAUAUACAUGAGGAUCACCCAUGUGCUCGAAGUAGGAUACUACUAUUAGUAGAAGGCAGUACUG	16.1	76.8	–	–
AUCUCAGGACGAGGAUAUCAAUACAUGAGGAUCACCCAUGUAUGACUACUGUGAUCCUUUAAGGCUGAGAAGGCGUCCCAAAUG	20.2	60.8	–	–
CCGACGAAAAUCGGGCUACAUGAGGAUCACCCAUGUGCUUCACAGGAUAUGGUACGUAGUGAGUUCCAGAAGGGUGAUUAAUCU	–	–	205	129
AUCCUGCGAGGAUAUACAUAGUUUUUUUCGUUUUGACUCGAACAUGAGGAUCACCCAUGUAGAAGGUGCUUCAC	59.5	56	–	–
GUGUAGAUAUCAGGAUAUCCAUUUCCUACAUGAGGAUCACCCAUGUAGAUGAUCACCCAUGUAAAGGAGAAGGGAUAUCUAUAC	–	–	206	173
GUACUGUAGUGAGGAUAUACGAGAACGAUAGUUCGGCGAUCCAAUUAUACAUGAGGAUCACCCAUGUAGAAGGCACUUCAGUAC	10.8	30.6	–	–
AUAUCUCUGUAAGGAUAUAGAUGGUGUAAGCCUCCGACAUGAGGAUCACCCAUGUUAUAUGUUGUCUAGAAGGUACAGUGUCGG	–	–	1110	898
GGAUCGCAAGAAGAUCCAAUACGAACAUGAGGAUCACCCAUGUAGGAUAUGCUAGAAGAAGAGUAGCAGAAGGACAUGUGCCUU	9.79	42.7	–	–
UUUAUGUGAGGAUAUCAGUAGUAAAAAAAUAAAAUUACUACUGAGAAGGCACAUGAGGAUCACCCAUGUACUUC	40.2	30.5	–	–
ACAUGUAAUGUAGGAUAUUUUACACAUGAGGAUCACCCAUGUGACCAGAGGCUUUGCUAUGAGUAAAAGAAGGGUAUGUACAUG	61.8	60.4	–	–
CUUUAGUGAGGAUAUGUGGCUUCGAUCGUGAGAUCGAGGCUACAGAAGGCACAUGAGGAUCACCCAUGUUCCUA	16.6	59.4	–	–
CCCGGUCGAGCAGGAUAUAGACCGCGUGCAUUUCCCUCAGAUUGAGACAUGAGGAUCACCCAUGUCUAGAAGGGUUCACCGAAA	5.83	6.93	–	–
GGAUUACAUGAGGAUCACCCAUGUGAGGAUAUCGAUGUCCUGUCUUUCGUGCGGGACUCGAGAAGGCACUUGGA	45.2	141	–	–
AAUCUGUGAGGAUAUGGUGAGUAGUGCCUGAGCGCUGCUCACCAGAAGGCACAUGAGGAUCACCCAUGUAUGAC	34.2	153	–	–
AUGCGUGGCUAGGAUAUUGAGGAAAUUAGUCAGCGAGAAGGAGCCACAUGAGGAUCACCCAUGUGGUGAAGCUC	15.5	60.3	–	–
AAGAAGGACGCAGGAUAUCCAGGACCUCCCGCAGGAGAAGGGCGAGACAUGAGGAUCACCCAUACAUGAGGAUCACCCAUGUAG	17.3	18.4	–	–
GGACAGUCAGGAUAUACAUGAGGAUCACCCAUGUUGAGAUGUGAAAGGGCGGGAGUAGGUAGAAGGGACGAGAG	31.3	27.5	–	–
AUAAUGAGAGGAUAUACAUGAGGAUCACCCAUGUUAUUAACACGGCGAGCUCCAAUACGUAGAAGGCUCAUUUA	123	26.5	–	–

Sequence	apparent Kd [1] [nM]	apparent Kd [2] [nM]	apparent Kd [3] [nM]	apparent Kd [4] [nM]
AUUAUGACCGAGUUAUAGUUCCUAACAUGAGGAUCACCCAUGUAGGAUAUCAGCACGAUAAGUGCUGAGAAGGACAUCUCGGUC	13.3	13.9	–	–
GGUGAAUGAACAUGAGGAUCACCCAUGUCCAGGAAACUGAAUGAGGAUAUCCAUAGCAAAGCUAUGGAGAAGGCAUGGGUCACC	–	–	562	241
UCAUUUCUGUAAGGAUAUAUAAACAUGACGAUACAUGAGGAUCACCCAUGUGUAGAAGGUACAAAUACAUAUAAUGCAAUGUUC	14.8	12.9	–	–
GCCGUGUUAGGAUAUUAAAGACCUGCGCCGAGCGCAGGAAGUAAGAAGGAACAUGAGGAUCACCCAUGUGUCCG	18.1	16.1	–	–
AAAAAUGGAGGAUAUACAUGAGGAUCACCCAUGUGUGGCUAUACUAUGUGCUCGUCAGGUAGAAGGCCAAAAAA	31.2	59.2	–	–
GGUCAGCUAGGAUAUACAUGAGGAUCACCCAUGUACUGACCCAUGCGGGAGUCCGCAUGUAGAAGGAGCAAAAU	20.9	22.6	–	–
GUGCGAGCCACAGGAUAUCUACAGAUUUAUUGUAGAGAAGGGUGACCUCGUGCACCACAUGAGGAUCACCCAUGUAACUAGGCG	–	–	30	48.2
AACGGAAUGUAGAAGGGUGACAUGAGGAUCACCCAUGUUCACAUGCGUAUUAAAGUAUGUGAUCCACAGGAUAUACUGUCCGUG	–	–	957	92.8
UGGUGAAGUGUAGGAUAUGGAGGUGGGUUUUGGCCAGAAGGACAUGAGGAUCACCCAUGUGGUAGAGGGUUGGUGGUGGCCCGU	16.7	15.2	–	–
ACAAAAUUGAUCCAAUUUACCAACAUGAGGAUCACCCAUGUGCAGGAUAUGCUAAAGAUGAAUAAGCAGAAGGGCAAAUACAUA	239	708	–	–
CGGUCGAUGUAAGGAUAUCGACUGGAAUACAGUCGAGAAGGUACAUGAGGAUCACCCAUGUAAUCCUAAUAAUAAUAACGACCG	11.1	17.4	–	–
AUUGUUCGAGAGAAGGGAACAUGAGGAUCACCCAUGUUACCUCACCUGGUGACGGAACUCCAAGUUCAGGAUAUCUCGAGCGAU	5.63	8.59	–	–
GACAUCGCAGGAUAUUAUUGUUUGUACAUGAGGAUCACCCAUGUUAAUUGGGUUAGUGUUUAAGAAGGGCGGUGUC	1340	901	–	–
AGUAGGCAGUGAGGAUAUGUACUUGUAACGGUACAUGAGGAUCACCCAUGUGGUGGGAGUGGAGGACAGAAGGCACCGUUUGGG	–	–	114	66.6
ACCAUUUACUAAUCCUCUAUACAUGAGGAUCACCCAUGUUUUGAGGAUAUCAUCGUUCGCCGCGUUGAGAAGGCAAAACAUUCG	18.7	52.9	–	–
CAAUGCCUGUCGAUGCUCGACAUGAGGAUCACCCAUGUAUAGCAGGAUAUGCAGAACUGACUCGUGCAGAAGGGCUAUACCUAA	25.8	61.1	–	–
GUACUGUAGUGAGGAUAUACGAGUGCGAUAGCACGGCGAUCCAUUUAUACAUGAGGAUCACCCAUGUAGAAGGCACUUCAGUAC	6.15	65.6	–	–
UGUCGGAGCAGAGGAUAUUACAUGAGGAUCACCCAUGUAUGAACCAAUAGCUGGAAAUAGCAAUGUAAGAAGGCUGCUCCGACA	15.8	168	–	–
GCGAUUUUGUAAGGAUAUACACGAGUUUCAAGUGUAGAAGGUACUUACAUGAGGAUCACCCAUGUAUACUUGGAUAAUAGUCGU	–	–	29.2	23.5
GUAGCAUUGAGAGGAUAUCCAUACCGGAAACGGACAUGAGGAUCACCCAUGUCGCGAAAGCGGUGGGAGAAGGCUCUAUGCUAC	–	–	4.52	4.46
GCCGGGUAGGCAGGAUAUCCUCGCGCAAACACAUGAGGAUCACCCAUGUACACAAAACGUGAUAUGGAGAAGGGCUGACCCGCA	–	–	33.9	5.84
GGACGUCAGAUUAACAUGAGGAUCACCCAUGUCUUUUGACAUGAGGAUAUGCAACGUAAUUCGUUGCAGAAGGCAUGGACGUCC	–	–	1010	89.8
UCUUAGUCAGGAUAUACAUGAGGAUCACCCAUGUAAAAUUUUAAUUUAAUUUUAAGGUGUAGAAGGGACCAUUU	30.6	26.2	–	–
CUUCGUAUAGAGGAUAUAGGUUACCUCGGUAUCCUAGAAGGCUGUACAUGAGGAUCACCCAUGUACUUCAGAUC	12.4	14.5	–	–
